Sampled rows, rich in hits. Any-hit rate of the full collection: about 0.23%.
Bcl-W Bim block: inhibitors of Bim binding to Bcl-W, primary screen, biochemical, multiplexed, bead-based flow cytometry; 190,000 tested, 0.02% active; AID 952, 2007; inhibition, % at 10 µM; Bim peptide-Bcl-W binding; Bcl-2-like protein 2 (Homo sapiens), Q92843;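 further: 0% = bound tracer without compound and 100% = peptide blocker; higher means less fluorescent Bim peptide bound to Bcl-W beads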
Rad51 HR inh: human RAD51 strand exchange inhibitors, primary screen, biochemical, fluorescence; 200,000 tested, 0.085% active; DNA repair protein RAD51 homolog 1 (Homo sapiens), Q06609; AID 1385, 2008; inhibition, % at 10 µM; hRad51 DNA strand exchange, fluorescence dequenching;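 active means inhibition above 40% at the single screening dose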;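 further: 0% = DMSO control wells and 100% = blanks with heterologous ssDNA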
Target sequence (Q06609 whole entry, looked up): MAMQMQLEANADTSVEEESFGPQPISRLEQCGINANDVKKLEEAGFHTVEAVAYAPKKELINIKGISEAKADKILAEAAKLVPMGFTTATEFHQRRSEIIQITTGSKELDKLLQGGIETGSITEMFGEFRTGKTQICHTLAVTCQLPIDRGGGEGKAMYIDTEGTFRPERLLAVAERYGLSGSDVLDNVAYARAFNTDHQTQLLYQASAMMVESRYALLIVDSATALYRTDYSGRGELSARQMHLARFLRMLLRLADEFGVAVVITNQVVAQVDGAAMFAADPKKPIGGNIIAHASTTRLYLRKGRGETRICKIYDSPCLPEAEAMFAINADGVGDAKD
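Material: hRad51 filaments on single-stranded DNA; Reagent: Donor/quencher-labelled 47-bp dsDNA substrate; Compound: 10 µM final, single point; Schedule: 37 °C 15-min filament assembly, 30-min compound preincubation, 15-min exchange; Technique: FRET fluorescence, excitation 485 nm, emission 520 nm; Benchmarks: control wells and blank wells on each plate.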
Bcl-XL Bim block: inhibitors of Bim-Bcl-XL binding, primary screen, biochemical, multiplexed, bead flow cytometry, human Bcl-XL; 190,000 tested, 0.04% active; Bcl-2-like protein 1 (Homo sapiens), Q07817; inhibition, % at 10 µM; Bim peptide-Bcl-XL binding, fluorescence
Bcl-2 Bim block: inhibitors of Bim-Bcl-2 binding, primary screen, biochemical, multiplexed, human Bcl-2 family | AID 950, 2007 | Apoptosis regulator Bcl-2 (Homo sapiens), P10415 | Bead-based flow cytometry, Bim peptide-Bcl-2 binding | inhibition, % at 10 µM | 190,000 tested, 0.06% active; in the data active means inhibition above about 40%;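 further: 0% = no compound wells with probe peptide and 100% = reference peptide inhibitor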
Bim-Bcl-B: inhibitors of Bim-Bcl-B binding, primary screen, biochemical, multiplexed, human Bcl-2 family; Bcl-2-like protein 10 (Homo sapiens), Q9HD36; inhibition, % at 10 µM; 190,000 tested, 0.073% active; bead-based flow cytometry, Bim peptide-Bcl-B binding; AID 951, 2007;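 further: 0% = tracer peptide without compound and 100% = reference inhibitor peptide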
Bfl-1 Bim block: inhibitors of Bim binding to Bfl-1, primary screen, biochemical, multiplexed, bead-based flow cytometry. Bcl-2-related protein A1 (Homo sapiens), Q16548. Bim-Bfl-1 binding inhibition. inhibition, % at 10 µM. 190,000 tested, 0.12% active. AID 1008, 2008;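 further: 0% = wells without compound plus tracer and 100% = blocker peptide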
Active calls of the source: *; i = inactive; x = no result given. Unless noted, no stated cut-off is given here; in the data, active means inhibition above about 40%.

SMILES	Bcl-W Bim block	Rad51 HR inh	Bcl-XL Bim block	Bcl-2 Bim block	Bim-Bcl-B	Bfl-1 Bim block
CCN1/C(=C/c2ccc3cc(C)ccc3[n+]2CC)Sc2cc(C)ccc21	4	-184	2	6	-25	1
O=C(Nc1nccs1)C1Cc2ccccc2CN1S(=O)(=O)c1ccc(F)cc1 (stereo not given)	-2	2	-2	-4	-2	0
O=[N+]([O-])c1ccc2ccn(C3OCC(O)C(O)C3O)c2c1 (stereo not given)	-5	1	-5	-2	-8	-13
CC(C)(CO)NCc1ccc(Br)cc1	0	43*	-4	-1	-4	-5
Cc1cc(C(=O)Nc2cccnc2)cs1	0	77*	1	-10	-7	-13
Nc1c(Cl)cc(-c2csc(N3CCCC3c3nc4cc(Cl)c(N5CCCCC5)cc4n3CCOCCO)n2)cc1Cl (stereo not given)	x	4	x	x	x	x
C#CCOCCOCCOCCNc1nc(N2CCN(C(=O)C(Cc3ccc(O)cc3)n3cc(C(N)CC(C)C)nn3)CC2)nc(N2CCN(C(=O)C(Cc3cc4ccccc4[nH]3)n3cc(C(N)C(C)CC)nn3)CC2)n1 (stereo not given)	-1	x	-2	-1	-7	-5
COC(=O)c1ccccc1NC(=O)NCC1CCCO1 (stereo not given)	-1	2	0	-5	-4	-5
Cc1ccc(NC(=O)CC2S/C(=N/N=C/c3c[nH]c4ccccc34)NC2=O)cc1 (stereo not given)	28	x	33	25	27	42*
O=C1c2ccccc2-c2onc3ccc(NCc4ccco4)c1c23	70*	i	76*	48*	41*	40*
S=C(NCCc1ccccc1)NCCc1ccccc1	29	-6	39	22	24	44*
O=C(Nc1nnc(-c2ccncc2)o1)c1ccc(Br)s1	3	-12	1	3	4	3
CCNC(=O)N1c2ccc(OCC)cc2C(C)=CC1(C)C	18	4	33	24	20	40*
CCOC(=O)c1cnn(-c2ccccc2)c1NC(=O)CN1CCCCC1	x	25	x	x	x	x
CCN(CC(=O)NCCc1ccc(F)cc1)Cc1nc2ccccc2c(=O)[nH]1	x	46*	x	x	x	x
c1ccc(-c2ncc(-c3ccn[nH]3)s2)cc1	2	-3	-1	2	0	-8
Cc1ccc(O)c(NC2=C(Cl)C(=O)N(Cc3ccccc3)C2=O)c1	51*	-23	35	37	22	58*
CCOc1ccc2noc3c2c1C(=O)c1ccccc1-3	3	-5	3	0	2	3
CCN(C(=O)CSc1nnc(-c2ccncc2)n1-c1ccccc1)C1CCS(=O)(=O)C1 (stereo not given)	-2	-21	0	-3	-6	-6
O=C(O)Cc1sc(-c2ccccc2)nc1-c1ccccc1	3	-1	-1	-4	-5	-7
Cc1ccc(-c2nc(-c3ccccn3)sc2CC(=O)O)cc1	x	47*	x	x	x	x
O=C(Nc1nnc(C2CC2)s1)C1Cc2ccccc2CN1S(=O)(=O)c1ccccc1F (stereo not given)	9	-2	13	77*	x	x
CC(OCCN1CCCC1)(c1ccc(F)cc1)c1ccc(F)cc1	1	4	0	1	-2	2
Cc1ccc(NC(=O)CSc2nc3ccccc3c(=O)n2CCCN2CCCCC2)cc1Cl	29	-24	26	62*	71*	25
CCOc1ccc2nc(CN3CCN(Cc4ccsc4)C(CCO)C3)ccc2c1 (stereo not given)	-2	5	-4	-5	-4	-9
CCN1/C(=C/c2ccc3cc(C)ccc3[n+]2C)Sc2ccc3sccc3c21	22	31	34	54*	4	46*
C#CCOCCOCCOCCNc1nc(N2CCN(C(=O)[C@H]([C@@H](C)CC)n3cc([C@@H](N)CC(C)C)nn3)CC2)nc(N2CCN(C(=O)[C@H](Cc3cc4ccccc4[nH]3)n3cc([C@@H](N)Cc4ccc(O)cc4)nn3)CC2)n1	-5	x	0	80*	71*	57*
